In ChEMBL document CHEMBL3808369, “Identification of Cyproheptadine as an Inhibitor of SET Domain Containing Lysine Methyltransferase 7/9 (Set7/9) That Regulates Estrogen-Dependent Transcription” (J Med Chem, 2016):

Test system: Mus musculus
Assay: Effect on body weight in Balb/c-nu/nu mouse xenografted with Fucci introduced human MCF7 cells at 20 mg/kg, ip qd administered as continuous dose for 8 days measured every 3 to 4 days until day 15
Format: ADME, organism-based
Conditions: in vivo
Method in brief: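 Female Balb/C-nu/nu mice, 7 weeks old, each inoculated with about 2 × 10^7 Fucci-MCF7 cells in the mammary gland. Dosing started when tumors reached about 100 mm3, 13 days after inoculation. 20 mg/kg given ip once daily, days 1–8, in saline with 10% ethanol; a vehicle group ran alongside. Caliper tumor volume (a2b)/2 and body weight were recorded every 3 or 4 days to day 15. Six mice per group, mean ± SE.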

**Q.** With CN1CCC(=C2c3ccccc3C=Cc3ccccc32)CC1 [CYPROHEPTADINE] as the molecule, how does the Activity read?
**A.** Non-toxic
